Measured values published in ChEMBL document CHEMBL1131203, “Second generation "peptoid" CCK-B receptor antagonists: identification and development of N-(adamantyloxycarbonyl)-alpha-methyl-(R)-tryptophan derivative (CI-1015) with an improved pharmacokinetic profile” (J Med Chem, 1998).

Legend:
[1] = Pharmacokinetic parameter tmax was evaluated in HP-beta-CD solution at a dose of 20 mg/kg orally; format: ADME, organism-based; parameters: dose 20 mg/kg, route oral; details: in vivo, po
Method in brief: (§1)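 Fasted male Wistar rats, groups of 3–4, given a single oral 20 mg/kg dose in the stated vehicle. Heparinized plasma was collected from an implanted jugular-vein cannula at serial times out to 24 h, kept frozen, and assayed by validated HPLC-fluorescence. Cmax, tmax, AUC(0–∞) and terminal t1/2 were obtained by noncompartmental analysis. Values are means (%RSD).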

[2] = Maximum plasma concentration evaluated in 100% PEG solution at a dose of 20 mg/kg orally; format: ADME, organism-based; parameters: dose 20 mg/kg, route oral; details: po; method in brief: as §1
[3] = Pharmacokinetic parameter AUC was evaluated in 100% PEG solution at a dose of 20 mg/kg orally; format: ADME, organism-based; parameters: dose 20 mg/kg, route oral; details: in vivo, po; method in brief: as §1
[4] = Pharmacokinetic parameter tmax was evaluated in DMA:H2O solution at a dose of 20 mg/kg orally; format: ADME, organism-based; parameters: dose 20 mg/kg, route oral; details: in vivo, po; method in brief: as §1
[5] = Pharmacokinetic parameter tmax was evaluated in 100% PEG solution at a dose of 20 mg/kg orally; format: ADME, organism-based; parameters: dose 20 mg/kg, route oral; details: in vivo, po; method in brief: as §1
[6] = Pharmacokinetic parameter half-life was evaluated in HP-beta-CD solution at a dose of 20 mg/kg orally; format: ADME, organism-based; parameters: dose 20 mg/kg, route oral; details: in vivo, po; method in brief: as §1
[7] = Absolute oral bioavailability was evaluated in 100% PEG solution at a dose of 20 mg/kg orally; format: ADME, organism-based; details: eutheria, in vivo
Method in brief: (§2)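 Fasted male Wistar rats, groups of 3–4, given a single 20 mg/kg dose po or iv in the stated vehicle. Heparinized plasma was drawn from a jugular-vein cannula at serial times out to 24 h and assayed by validated HPLC-fluorescence. Absolute bioavailability is the dose-normalized ratio of AUC after po dosing to AUC after iv dosing.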

[8] = Maximum plasma concentration was evaluated in DMA:H2O solution at a dose of 20 mg/kg orally; format: ADME, organism-based; parameters: dose 20 mg/kg, route oral; details: po; method in brief: as §1
[9] = Pharmacokinetic parameter AUC was evaluated in 0.5% methylcellulose suspension at a dose of 20 mg/kg orally; format: ADME, organism-based; parameters: dose 20 mg/kg, route oral; details: in vivo, po; method in brief: as §1
Mus musculus [10] = assay: Concentration in forebrain after intravenous injection evaluated after 5 min. at a dose of 1 mg/kg; format: functional
Method in brief: (§3)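 Ex vivo binding: mice were dosed iv with compound or vehicle, given either as saline or as 10% EtOH–60% propylene glycol–30% saline. Forebrains were taken at 5, 10 or 20 min, homogenized in HEPES buffer with bacitracin at pH 7.2, and incubated with 50 pM [125I]BH-CCK8s for 2 h at 22 °C. After filtration, bound radioligand was gamma-counted and read against calibration curves prepared in vehicle tissue. Detection limit was about 1 pmol/forebrain. n = 3–13.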

[11] = Oral bioavailability (dosed in HP-beta-CD solution) (dose 20 mg/kg p.o.); format: ADME, organism-based; details: eutheria, in vivo; method in brief: as §2
[12] = Maximum plasma concentration was evaluated in 0.5% methylcellulose suspension at a dose of 20 mg/kg orally; format: ADME, organism-based; parameters: dose 20 mg/kg, route oral; details: po; method in brief: as §1
[13] = Pharmacokinetic parameter half-life was evaluated in 100% PEG solution; format: ADME, organism-based; details: in vivo; method in brief: as §1
[14] = Absolute oral bioavailability was evaluated in DMA:H2O solution at a dose of 20 mg/kg orally; format: ADME, organism-based; details: eutheria, in vivo; method in brief: as §2
[15] = Ratio of IC50 towards CCK-A receptor and CCK-B receptor
[16] = biological target: T1, Gastrin/cholecystokinin type B receptor (Mus musculus, UniProt P56481); assay: Inhibitory concentration against radioligand [125I]Bolton-Hunter labeled CCK-8 to cholecystokinin type B receptor in the mouse cerebral cortex; format: tissue-based
T1 sequence (P56481 whole entry): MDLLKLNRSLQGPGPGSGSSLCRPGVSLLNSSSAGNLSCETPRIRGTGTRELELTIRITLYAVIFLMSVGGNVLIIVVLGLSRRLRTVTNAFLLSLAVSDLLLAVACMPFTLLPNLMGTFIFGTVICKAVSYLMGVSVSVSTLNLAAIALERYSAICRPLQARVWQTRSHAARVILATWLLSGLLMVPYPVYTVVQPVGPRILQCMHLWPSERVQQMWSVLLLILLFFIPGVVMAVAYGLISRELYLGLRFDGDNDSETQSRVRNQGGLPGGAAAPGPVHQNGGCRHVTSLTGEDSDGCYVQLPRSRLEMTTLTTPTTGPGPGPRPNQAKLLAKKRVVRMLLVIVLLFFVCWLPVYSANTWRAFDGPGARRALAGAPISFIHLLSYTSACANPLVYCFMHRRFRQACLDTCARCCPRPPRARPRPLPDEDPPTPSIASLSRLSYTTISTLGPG

[17] = Pharmacokinetic parameter AUC was evaluated in HP-beta-CD solution at a dose of 20 mg/kg orally; format: ADME, organism-based; parameters: dose 20 mg/kg, route oral; details: in vivo, po; method in brief: as §1
[18] = Maximum plasma concentration evaluated in HP-beta-CD solution at a dose of 20 mg/kg orally; format: ADME, organism-based; parameters: dose 20 mg/kg, route oral; details: po; method in brief: as §1
Mus musculus [19] = assay: Concentration in forebrain after intravenous injection evaluated after 20 min. at a dose of 1 mg/kg; format: functional; method in brief: as §3
[20] = Pharmacokinetic parameter AUC was evaluated in DMA:H2O solution at a dose of 20 mg/kg orally; format: ADME, organism-based; parameters: dose 20 mg/kg, route oral; details: in vivo, po; method in brief: as §1
[21] = biological target: T2, Cholecystokinin receptor type A (Rattus norvegicus, UniProt P30551); assay: Inhibitory concentration against radioligand [125I]Bolton-Hunter labeled CCK-8 to cholecystokinin type A receptor in the rat pancreas
T2 sequence (P30551 whole entry): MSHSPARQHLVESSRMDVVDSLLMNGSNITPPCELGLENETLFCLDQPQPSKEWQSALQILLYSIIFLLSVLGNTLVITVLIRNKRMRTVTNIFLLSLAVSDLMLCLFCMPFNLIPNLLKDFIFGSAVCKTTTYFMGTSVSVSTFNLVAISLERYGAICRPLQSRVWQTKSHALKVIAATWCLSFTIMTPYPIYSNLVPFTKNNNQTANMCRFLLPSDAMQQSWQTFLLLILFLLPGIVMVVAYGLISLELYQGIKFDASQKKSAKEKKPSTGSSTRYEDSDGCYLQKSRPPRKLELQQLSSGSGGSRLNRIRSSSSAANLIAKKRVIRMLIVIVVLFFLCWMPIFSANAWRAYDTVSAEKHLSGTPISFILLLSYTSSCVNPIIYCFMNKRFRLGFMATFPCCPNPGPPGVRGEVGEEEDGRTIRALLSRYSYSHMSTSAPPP

Mus musculus [22] = assay: Concentration in forebrain after intravenous injection evaluated after 10 min. at a dose of 1 mg/kg; format: functional; method in brief: as §3
[23] = Pharmacokinetic parameter half-life was evaluated in DMA:H2O solution at a dose of 20 mg/kg orally; format: ADME, organism-based; parameters: dose 20 mg/kg, route oral; details: in vivo, po; method in brief: as §1
[24] = Absolute oral bioavailability evaluated in 0.5% methylcellulose suspentionat a dose of 20 mg/kg orally; format: ADME, organism-based; details: eutheria, in vivo; method in brief: as §2
[25] = Pharmacokinetic parameter tmax evaluated in 0.5% methylcellulose suspension at a dose of 20 mg/kg orally; format: ADME, organism-based; parameters: dose 20 mg/kg, route oral; details: in vivo, po; method in brief: as §1
Mus musculus [26] = assay: Concentration in forebrain after 5 min of injection at a concentration of 1 mg/kg, iv in mice; format: functional; method in brief: as §3
[27] = Maximum plasma concentration was evaluated in 100% of PEG solution at a dose of 20 mg/kg orally; format: ADME, organism-based; parameters: dose 20 mg/kg, route oral; details: po; method in brief: as §1
[28] = Pharmacokinetic parameter AUC was evaluated in 10% PEG suspension at a dose of 20 mg/kg orally; format: ADME, organism-based; parameters: dose 20 mg/kg, route oral; details: in vivo, po; method in brief: as §1
[29] = Pharmacokinetic parameter Tmax was evaluated in 0.5% methylcellulose suspension; details: in vivo
[30] = Pharmacokinetic parameter half-life was evaluated in 10% PEG suspension at a dose of 20 mg/kg orally; format: ADME, organism-based; parameters: dose 20 mg/kg, route oral; details: in vivo, po; method in brief: as §1
[31] = Absolute oral bioavailability was evaluated in 100% PEG solution; format: ADME, organism-based; details: eutheria, in vivo; method in brief: as §2
[32] = Pharmacokinetic parameter half-life was evaluated in 0.5% methylcellulose suspension at a dose of 20 mg/kg orally; format: ADME, organism-based; parameters: dose 20 mg/kg, route oral; details: in vivo, po; method in brief: as §1
[33] = Pharmacokinetic parameter half-life evaluated in HP-beta-CD solution at a dose of 20 mg/kg orally; format: ADME, organism-based; parameters: dose 20 mg/kg, route oral; details: in vivo, po; method in brief: as §1
[34] = Pharmacokinetic parameter AUC evaluated in 0.5% methylcellulose suspension at a dose of 20 mg/kg orally; format: ADME, organism-based; parameters: dose 20 mg/kg, route oral; details: in vivo, po; method in brief: as §1
[35] = Absolute oral bioavailability was evaluated in 10% PEG suspension at a dose of 20 mg/kg orally; format: ADME, organism-based; details: eutheria, in vivo; method in brief: as §2
[36] = Absolute oral bioavailability was evaluated in 0.5% methylcellulose suspentionat a dose of 20 mg/kg orally; format: ADME, organism-based; details: eutheria, in vivo; method in brief: as §2
[37] = Pharmacokinetic parameter tmax was evaluated in 10% PEG suspension at a dose of 20 mg/kg orally; format: ADME, organism-based; parameters: dose 20 mg/kg, route oral; details: in vivo, po; method in brief: as §1
Mus musculus [38] = assay: Concentration in forebrain after 20 min of injection at a concentration of 1 mg/kg, iv in mice; format: functional; method in brief: as §3
[39] = Maximum plasma concentration was evaluated in HP-beta-CD solution at a dose of 20 mg/kg orally; format: ADME, organism-based; parameters: dose 20 mg/kg, route oral; details: po; method in brief: as §1
[40] = Pharmacokinetic parameter half-life was evaluated in 100% PEG solution at a dose of 20 mg/kg orally; format: ADME, organism-based; parameters: dose 20 mg/kg, route oral; details: in vivo, po; method in brief: as §1
Mus musculus [41] = assay: Concentration in forebrain after 10 min of injection at a concentration of 1 mg/kg, iv in mice; format: functional; method in brief: as §3
[42] = Maximum plasma concentration was evaluated in 10% of PEG suspension at a dose of 20 mg/kg orally; format: ADME, organism-based; parameters: dose 20 mg/kg, route oral; details: po; method in brief: as §1

## C[C@](Cc1c[nH]c2ccccc12)(NC(=O)OC1C2CC3CC(C2)CC1C3)C(=O)N[C@H](CO)Cc1ccccc1 (some centres undefined)
[1]
  Tmax: 0.9 h
[2]
  Cmax: 167 ng/mL
[3]
  AUC: 886 ng·h/mL
[4]
  Tmax: 1.2 h
[5]
  Tmax: 2.8 h
[6]
  half-life: 1.5 h
[7]
  bioavailability: 9.6%
[8]
  Cmax: 212 ng/mL
[9]
  AUC: 188 ng·h/mL
Mus musculus [10]
  Brain level: 40 pmol/forebrain
[11]
  bioavailability: 16%
[12]
  Cmax: 42 ng/mL
[13]
  half-life: 1.1 h
[14]
  bioavailability: 9.6%
[15]
  Ratio: 123
[16]
  IC50: 6.3 nM
[17]
  AUC: 1440 ng·h/mL
[18]
  Cmax: 416 ng/mL
Mus musculus [19]
  Brain level: 43 pmol/forebrain
[20]
  AUC: 890 ng·h/mL
[21]
  IC50: 780 nM
Mus musculus [22]
  Brain level: 68 pmol/forebrain
[23]
  half-life: 2.3 h
[24]
  bioavailability: 2%
[25]
  Tmax: 2.9 h

## C[C@](Cc1c[nH]c2ccccc12)(NC(=O)OC1C2CC3CC(C2)CC1C3)C(=O)N[C@@H]1CCCC[C@H]1O (some centres undefined)
Mus musculus [26]
  Brain level: 177 pmol/forebrain
[1]
  Tmax: 1.8 h
[3]
  AUC: 724 ng·h/mL
[5]
  Tmax: 1 h
[11]
  bioavailability: 28%
[12]
  Cmax: 185 ng/mL
[27]
  Cmax: 219 ng/mL
[28]
  AUC: 953 ng·h/mL
[29]
  Tmax: 3 h
[17]
  AUC: 2130 ng·h/mL
[30]
  half-life: 1.1 h
[31]
  bioavailability: 9.6%
[32]
  half-life: 1 h
[33]
  half-life: 0.9 h
[34]
  AUC: 673 ng·h/mL
[35]
  bioavailability: 13%
[36]
  bioavailability: 8.9%
[21]
  IC50: 2900 nM
[37]
  Tmax: 3.5 h
Mus musculus [38]
  Brain level: 166 pmol/forebrain
[39]
  Cmax: 756 ng/mL
[40]
  half-life: 1.3 h
Mus musculus [41]
  Brain level: 154 pmol/forebrain
[42]
  Cmax: 203 ng/mL
